# In ChEMBL document CHEMBL6092224, “The Discovery and Preclinical Profile of ALG-000184, a Prodrug of the Potent Hepatitis B Virus Capsid Assembly Modulator ALG-001075” (J Med Chem, 2024):
# Calls of active or inactive are those of the source. The calls are words filed in the database; no cut-off is given here.
# How the values were obtained:
# Hepatitis B virus [1] = assay: Antiviral activity against HBV genotype D infected in human HepG2.117 cells assessed as decrease in HBV DNA production in presence of 40 percent human serum by qPCR analysis; assay type: functional, organism-based
# Procedure, shortened: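 HepG2.117 cells (integrated genotype D HBV genome, Tet-off promoter; kept in 1 μg/mL doxycycline) were seeded at 20,000 cells/well and given serial compound dilutions (2% DMSO) for 3 days at 37 °C. Lysates were taken in 0.33% NP40. Intracellular HBV DNA was quantified by qPCR and EC50/EC90 derived. For serum shift, 40% human serum was present during incubation. Mean ± SEM, n=3 (serum) or 13.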
# Hepatitis B virus [2] = assay: Antiviral activity against HBV infected in human primary hepatocyte cells assessed as decrease in HBeAg level pre-infected cells with virus followed by compound treatment for 3 days and subsequent replacement of medium with compound measured after 4 days by CLIA; assay type: functional, organism-based
# [3] = Apparent permeability across apical to basal side in human Caco-2 cells at 1 uM incubated for 1 hr; assay type: ADME, cell-based
# Procedure, shortened: (§1)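 Bidirectional transport across Caco-2 cells in HBSS, pH 7.4, 0.1% final DMSO. Compound was tested at 1 or 2 μM for 1 h at 37 °C, 5% CO2. Apical and basal samples gave apparent permeability A→B and B→A, and the efflux ratio.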
# [4] = Ratio of drug concentration in blood to plasma in mouse at 5 uM incubated for 60 mins; assay type: ADME, cell-free
# Procedure, shortened: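 Compound at 5 μM in whole blood of each species, 37 ± 1 °C for 60 min; blood-to-plasma ratio and red blood cell partitioning determined.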
# [5] = Clearance in C57BL/6J mouse at 1 mg/kg, iv by LC-MS/MS analysis; assay type: ADME, organism-based; details: in vivo
# Procedure, shortened: (§2)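 Single dose to fasted male C57BL6 mice, Sprague-Dawley rats, beagle dogs and cynomolgus monkeys, either IV at 1 mg/kg or PO as a solution at 5 mg/kg, in 80% PEG 400 in water. Plasma concentrations were measured by LC-MS/MS. PK parameters come from noncompartmental analysis using nominal doses and nominal sampling times.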
# [6] = Cmax in C57BL/6J mouse at 5 mg/kg, po by LC-MS/MS analysis; assay type: ADME, organism-based; details: in vivo; procedure, shortened: as §2
# [7] = Clearance in Sprague-Dawley rat at 1 mg/kg, iv by LC-MS/MS analysis; assay type: ADME, organism-based; details: in vivo; procedure, shortened: as §2
# [8] = Volume of distribution at steady state in Sprague-Dawley rat at 1 mg/kg, iv by LC-MS/MS analysis; assay type: ADME, organism-based; details: in vivo, read-out: Vdss
# Procedure, shortened: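 Fasted males (C57BL6 mice, Sprague−Dawley rats, beagle dogs, cynomolgus monkeys) given a single IV dose of 1 mg/kg in 80% PEG 400 in water. Plasma concentrations measured by LC-MS/MS. Vss derived by noncompartmental analysis using nominal dose and nominal sampling times.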
# [9] = AUC (infinity) in Sprague-Dawley rat at 1 mg/kg, iv by LC-MS/MS analysis; assay type: ADME, organism-based; details: in vivo; procedure, shortened: as §2
# [10] = AUC (infinity) in Sprague-Dawley rat at 5 mg/kg, po by LC-MS/MS analysis; assay type: ADME, organism-based; details: in vivo; procedure, shortened: as §2
# [11] = Clearance in Beagle dog at 1 mg/kg, iv by LC-MS/MS analysis; assay type: ADME, organism-based, Canis lupus familiaris; details: in vivo; procedure, shortened: as §2
# [12] = Half life in Beagle dog at 1 mg/kg, iv by LC-MS/MS analysis; assay type: ADME, organism-based, Canis lupus familiaris; details: in vivo; procedure, shortened: as §2
# [13] = Tmax in Beagle dog at 5 mg/kg, po by LC-MS/MS analysis; assay type: ADME, organism-based, Canis lupus familiaris; details: in vivo
# Procedure, shortened: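 Fasted males (C57BL6 mice, Sprague−Dawley rats, beagle dogs, cynomolgus monkeys) given a single oral solution dose of 5 mg/kg in 80% PEG 400 in water. Plasma sampled over time, analysed by LC-MS/MS. Noncompartmental analysis used nominal doses and nominal sampling times.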
# [14] = Oral bioavailability in Beagle dog at 5 mg/kg by LC-MS/MS analysis; assay type: ADME, organism-based, Canis lupus familiaris; details: in vivo
# Procedure, shortened: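 Fasted male C57BL6 mice, Sprague–Dawley rats, beagle dogs, cynomolgus monkeys; single IV dose 1 mg/kg or PO solution 5 mg/kg in 80% PEG 400 in water; plasma concentrations measured, noncompartmental analysis with nominal doses and times; F from PO vs IV AUC.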
# [15] = AUC (infinity) in Cynomolgous monkey at 1 mg/kg, iv by LC-MS/MS analysis; assay type: ADME, organism-based, Macaca fascicularis; details: cynomolgus monkey, in vivo; procedure, shortened: as §2
# [16] = Cmax in Cynomolgous monkey at 5 mg/kg, po by LC-MS/MS analysis; assay type: ADME, organism-based, Macaca fascicularis; details: cynomolgus monkey, in vivo; procedure, shortened: as §2
# Hepatitis B virus [17] = assay: Antiviral activity against AAV-Hepatitis B virus infected in C57BL/6 mouse assessed as reduction in baseline HBV DNA production at 15 to 50 mg/kg, po qd for 56 days followed by induction of compound washout period measured after 7 days; assay type: functional, organism-based; details: dose 15-50 mg/kg, time 63.0 day
# [18] = Toxicity in C57BL/6 mouse infected with AAV-Hepatitis B virus assessed as change in ALT level at 15 to 50 mg/kg, po qd for 56 days followed by induction of compound washout period for 14 days; assay type: organism-based; details: in vivo, 1680 h, dose 15-50 mg/kg, time 70 day
# Mus musculus = assay: Effect on HBeAg level in C57BL/6 mouse infected with AAV-Hepatitis B virus at 15 mg/kg, po bid for 56 days followed by induction of compound washout period for 14 days; assay type: functional, organism-based; details: time 70.0 day
# Cytochrome P450 2B6 = target: T1, Cytochrome P450 2B6 (Homo sapiens, UniProt P20813); assay: Induction of CYP2B6 (unknown origin) in human hepatocytes upto 30 uM; assay type: ADME, cell-based, Hepatocyte
# T1 sequence (P20813 whole entry): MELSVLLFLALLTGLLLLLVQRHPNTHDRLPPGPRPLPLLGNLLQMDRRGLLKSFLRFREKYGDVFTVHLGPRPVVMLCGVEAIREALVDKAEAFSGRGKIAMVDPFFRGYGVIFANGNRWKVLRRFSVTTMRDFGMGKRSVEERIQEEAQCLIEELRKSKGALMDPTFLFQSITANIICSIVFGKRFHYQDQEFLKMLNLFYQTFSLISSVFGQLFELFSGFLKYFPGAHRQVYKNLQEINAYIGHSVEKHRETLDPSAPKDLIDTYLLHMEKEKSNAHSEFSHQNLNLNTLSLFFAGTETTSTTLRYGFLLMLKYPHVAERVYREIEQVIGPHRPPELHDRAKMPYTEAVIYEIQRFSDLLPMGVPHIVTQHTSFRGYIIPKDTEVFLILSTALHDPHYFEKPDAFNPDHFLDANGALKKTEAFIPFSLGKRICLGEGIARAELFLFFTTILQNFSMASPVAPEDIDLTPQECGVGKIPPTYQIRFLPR
# [19] = target: Multidrug and toxin extrusion protein 2 (Homo sapiens, UniProt Q86VL8); assay: Inhibition of MATE2 (unknown origin) transfected in HEK293 cells; assay type: cell-based
# [20] = Effect on mitochondrial biogenesis in human HepG2 cells upto 10 uM; assay type: toxicity, cell-based; details: hepg2, 10 µM
# [21] = Effect on cell proliferation in bone marrow (unknown origin) upto 10 uM; assay type: toxicity, tissue-based
# [22] = Apparent permeability across apical to basal side in human Caco-2 cells at 2 uM incubated for 1 hr; assay type: ADME, cell-based; procedure, shortened: as §1
# [23] = Efflux ratio of apparent permeability in human Caco-2 cells at 2 uM incubated for 1 hr; assay type: ADME, cell-based; procedure, shortened: as §1
# [24] = Plasma protein binding in human at 2 uM incubated for 4 to 24 hrs by equilibrium dialysis method; assay type: ADME, cell-free; details: time 4-24 hrs, read-out: PPB (converted)
# Procedure, shortened: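 Rapid equilibrium dialysis in mouse, rat, dog, monkey or human plasma for 4 or 24 h at 2 μM.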
# Chain of Multidrug and toxin extrusion protein 2 (Q86VL8 whole entry): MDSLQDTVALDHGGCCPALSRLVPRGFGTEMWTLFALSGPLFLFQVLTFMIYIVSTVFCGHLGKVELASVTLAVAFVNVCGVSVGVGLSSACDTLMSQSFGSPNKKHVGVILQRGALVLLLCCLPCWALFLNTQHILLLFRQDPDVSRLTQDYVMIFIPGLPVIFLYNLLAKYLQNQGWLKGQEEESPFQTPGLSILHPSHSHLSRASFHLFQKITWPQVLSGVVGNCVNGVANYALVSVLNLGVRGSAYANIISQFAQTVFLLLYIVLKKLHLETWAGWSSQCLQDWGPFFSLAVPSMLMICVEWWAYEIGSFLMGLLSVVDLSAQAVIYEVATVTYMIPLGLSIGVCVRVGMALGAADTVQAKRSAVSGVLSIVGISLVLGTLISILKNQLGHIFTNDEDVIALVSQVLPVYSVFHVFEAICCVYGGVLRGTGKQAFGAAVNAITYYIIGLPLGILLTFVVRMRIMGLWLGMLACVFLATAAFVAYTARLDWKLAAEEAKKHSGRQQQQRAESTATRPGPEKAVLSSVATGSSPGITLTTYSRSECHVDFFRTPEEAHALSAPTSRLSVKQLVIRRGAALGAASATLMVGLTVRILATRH
compound,measurement,setting,value
C#CC1(NC(=O)C(=O)c2c(C)c(C(=O)Nc3ccc(F)c(C#N)c3)n(C)c2C)COC1,EC50,Hepatitis B virus [1],7.48 nM
same,EC50,Hepatitis B virus [2],10.5 nM
same,"Papp A→B at 1 h, 1 µM",[3],1.8 ×10⁻⁶ cm/s
same,"blood plasma ratio at 1 h, 5 µM",[4],0.83
same,clearance,[5],12 mL/min/kg
same,Cmax,[6],2290 ng/mL
same,clearance,[7],6.09 mL/min/kg
same,Vd,[8],0.5 L/kg
same,AUC(0-inf),[9],2780 ng·h/mL
same,AUC(0-inf),[10],8720 ng·h/mL
same,clearance,[11],1.97 mL/min/kg
same,half-life,[12],6.38 h
same,Tmax,[13],2.17 h
same,bioavailability,[14],57.5%
same,AUC(0-inf),[15],2240 ng·h/mL
same,Cmax,[16],490 ng/mL
same,Activity,Hepatitis B virus [17],inactive
same,Activity,[18],Non-toxic
same,Activity,Mus musculus,inactive
same,Activity,Cytochrome P450 2B6,Not_active
same,IC50,[19],> 11800 nM
same,Activity,[20],Non-toxic
same,Activity,[21],Non-toxic
C#CC1(N(COP(=O)([O-])[O-])C(=O)C(=O)c2c(C)c(C(=O)Nc3ccc(F)c(C#N)c3)n(C)c2C)COC1.[Na+].[Na+],"Papp A→B at 1 h, 2 µM",[22],4.6 ×10⁻⁶ cm/s
same,"efflux ratio at 1 h, 2 µM",[23],1.9
same,fraction unbound at 2 µM,[24],0.11
